# Experimental data taken from ChEMBL document CHEMBL2034842, “Synthesis, anti-Candida activity, and cytotoxicity of new (4-(4-iodophenyl)thiazol-2-yl)hydrazine derivatives” (Eur J Med Chem, 2012).
# Tests used:
# [1] = test system: Escherichia coli; test: Antibacterial activity against Escherichia coli after 18 to 22 hrs by […]; type: functional
# [2] = test system: Proteus vulgaris; test: Antibacterial activity against Proteus vulgaris after 18 to 22 hrs by […]; type: functional
# [3] = test system: Klebsiella aerogenes; test: Antibacterial activity against Enterobacter aerogenes after 18 to 22 hrs by […]; type: functional
# [4] = test system: Klebsiella pneumoniae; test: Antibacterial activity against Klebsiella pneumoniae after 18 to 22 hrs by […]; type: functional
# [5] = test system: Staphylococcus aureus; test: Antibacterial activity against Staphylococcus aureus after 18 to 22 hrs by […]; type: functional
# [6] = test system: Staphylococcus warneri; test: Antibacterial activity against Staphylococcus warneri after 18 to 22 hrs by […]; type: functional
# [7] = test system: Streptococcus pyogenes; test: Antibacterial activity against Streptococcus pyogenes after 18 to 22 hrs by […]; type: functional
# [8] = test system: Enterococcus faecalis; test: Antibacterial activity against Enterococcus faecalis after 18 to 22 hrs by […]; type: functional
# [9] = test system: Candida albicans; test: Antifungal activity against 10 strains of Candida albicans after 24 hrs by […]; type: functional
# [10] = test system: Pichia kudriavzevii; test: Antifungal activity against 3 strains of Candida krusei after 24 hrs by […]; type: functional
# [11] = test system: Candida parapsilosis; test: Antifungal activity against 4 strains of Candida parapsilosis after 24 hrs by […]; type: functional; settings: Lodderomyces parapsilosis
# [12] = test system: [Candida] sake; test: Antifungal activity against 2 strains of Candida sake after 24 hrs by […]; type: functional; settings: Fermentozyma sake
# [13] = test system: Nakaseomyces glabratus; test: Antifungal activity against 4 strains of Candida glabrata after 24 hrs by […]; type: functional
# [14] = test system: Candida tropicalis; test: Antifungal activity against 4 strains of Candida tropicalis after 24 hrs by […]; type: functional
# [15] = test system: HEp-2; test: Antiproliferative activity against human Hep2 cells assessed as cell survival fraction after 24 hrs by MTT assay; type: cell-based; settings: HEp-2, 24 h
# Summary of the method: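 Hep2 laryngeal carcinoma cells seeded in triplicate at 1 × 10^5/well in serum-free DMEM. Exposed 24 h at 37 °C, 5% CO2, to six concentrations ([…]); DMSO ≤0.5%. MTT reagent added for 2 h at 37 °C, then detergent for 2 h at room temperature in the dark. OD550 minus OD650 read. EC50 from ≥3 independent experiments.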
# [16] = Antiproliferative activity against human Hep2 cells assessed as cell survival fraction at 100 ug/mL after 24 hrs by MTT assay; type: cell-based; settings: HEp-2 cells, read-out: Survival
# Summary of the method: (§1)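 Hep2 (human laryngeal carcinoma) cells maintained in DMEM + 10% FBS + 1% pen/strep, 37 °C, 5% CO2. Seeded in triplicate at 1 × 10^5/well in serum-free medium and exposed 24 h at 37 °C to six compound concentrations (100–0.05). DMSO stock diluted in medium, final DMSO ≤0.5%. MTT reagent added for 2 h at 37 °C, then detergent for 2 h at RT in the dark. Read as OD550 minus OD650.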
# [17] = Antiproliferative activity against human Hep2 cells assessed as cell survival fraction at 50 ug/mL after 24 hrs by MTT assay; type: cell-based; settings: HEp-2 cells, read-out: Survival; summary of the method: as §1
# [18] = Antiproliferative activity against human Hep2 cells assessed as cell survival fraction at 10 ug/mL after 24 hrs by MTT assay; type: cell-based; settings: HEp-2 cells, read-out: Survival; summary of the method: as §1
# [19] = Antiproliferative activity against human Hep2 cells assessed as cell survival fraction at 5 ug/mL after 24 hrs by MTT assay; type: cell-based; settings: HEp-2 cells, read-out: Survival; summary of the method: as §1
# [20] = Antiproliferative activity against human Hep2 cells assessed as cell survival fraction at 0.5 ug/mL after 24 hrs by MTT assay; type: cell-based; settings: HEp-2 cells, read-out: Survival; summary of the method: as §1
# [21] = Antiproliferative activity against human Hep2 cells assessed as cell survival fraction at 0.05 ug/mL after 24 hrs by MTT assay; type: cell-based; settings: HEp-2 cells, read-out: Survival; summary of the method: as §1
# [22] = Cytotoxicity against human Hep2 cells assessed as cell survival fraction at 100 ug/mL after 24 hrs by trypan blue exclusion method; type: cell-based; settings: HEp-2 cells, read-out: Survival
# Summary of the method: (§2)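 Hep2 cells grown in DMEM + 10% FBS + 1% pen/strep at 37 °C, 5% CO2, used at 60–70% confluency. Exponential-phase cells (1 × 10^5/mL) incubated 24 h with six concentrations (100–0.05), final DMSO ≤0.5%. Controls were cells alone or cells + DMSO, with 1 mM sodium nitroprusside as positive control. Cells scraped off, mixed 1:1 with 0.4% trypan blue and counted on a hemocytometer by two operators. Blue cells were scored dead; results given as % viable cells.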
# [23] = Cytotoxicity against human Hep2 cells assessed as cell survival fraction at 50 ug/mL after 24 hrs by trypan blue exclusion method; type: cell-based; settings: HEp-2 cells, read-out: Survival; summary of the method: as §2
# [24] = Cytotoxicity against human Hep2 cells assessed as cell survival fraction at 10 ug/mL after 24 hrs by trypan blue exclusion method; type: cell-based; settings: HEp-2 cells, read-out: Survival; summary of the method: as §2
# [25] = Cytotoxicity against human Hep2 cells assessed as cell survival fraction at 5 ug/mL after 24 hrs by trypan blue exclusion method; type: cell-based; settings: HEp-2 cells, read-out: Survival; summary of the method: as §2
# [26] = Cytotoxicity against human Hep2 cells assessed as cell survival fraction at 0.5 ug/mL after 24 hrs by trypan blue exclusion method; type: cell-based; settings: HEp-2 cells, read-out: Survival; summary of the method: as §2
# [27] = Cytotoxicity against human Hep2 cells assessed as cell survival fraction at 0.05 ug/mL after 24 hrs by trypan blue exclusion method; type: cell-based; settings: HEp-2 cells, read-out: Survival; summary of the method: as §2
# [28] = test system: HEp-2; test: Cytotoxicity against human Hep2 cells assessed as cell survival fraction after 24 hrs by trypan blue exclusion method; type: cell-based; settings: HEp-2, 24 h
# Summary of the method: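 Hep2 cells in DMEM with 10% FBS and 1% penicillin-streptomycin, at 37 °C, 5% CO2, grown to 60–70% confluency. Seeded at 1 × 10^5/mL and exposed 24 h to six concentrations ([…]); DMSO ≤0.5%. Controls were cells alone, cells with DMSO, and 1 mM nitroprusside. Scraped cells mixed 1:1 with 0.4% trypan blue; blue cells counted as dead by hemocytometer, two operators. EC50 from ≥3 independent experiments.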
Compound,MIC [1],MIC [9],MIC [10],MIC [11],MIC [12],MIC [13],MIC [14],EC50 [15],"viability at 24 h, 100 ug/mL [16]","viability at 24 h, 50 ug/mL [17]","viability at 24 h, 10 ug/mL [18]","viability at 24 h, 5 ug/mL [19]","viability at 24 h, 0.5 ug/mL [20]","viability at 24 h, 0.05 ug/mL [21]","viability at 24 h, 100 ug/mL [22]","viability at 24 h, 50 ug/mL [23]","viability at 24 h, 10 ug/mL [24]","viability at 24 h, 5 ug/mL [25]","viability at 24 h, 0.5 ug/mL [26]","viability at 24 h, 0.05 ug/mL [27]",further results
CCC/C(C)=N/Nc1nc(-c2ccc(I)cc2)cs1,> 128 µg/mL,0.25 µg/mL,4 µg/mL,2 µg/mL,32 µg/mL,2 µg/mL,0.5 µg/mL,45 µg/mL,0%,62%,68%,72%,98%,100%,60%,63%,60%,65%,75%,92%,MIC [2]: > 128 µg/mL; MIC [3]: > 128 µg/mL; MIC [4]: 32 µg/mL; MIC [5]: 32 µg/mL; MIC [6]: 32 µg/mL; MIC [7]: 4 µg/mL; MIC [8]: 32 µg/mL
CCC(CC)=NNc1nc(-c2ccc(I)cc2)cs1,32 µg/mL,0.25 µg/mL,256 µg/mL,2 µg/mL,256 µg/mL,2 µg/mL,0.5 µg/mL,50 µg/mL,10%,45%,90%,90%,92%,95%,58%,63%,67%,80%,85%,92%,MIC [2]: 32 µg/mL; MIC [3]: 16 µg/mL; MIC [4]: 16 µg/mL; MIC [5]: > 128 µg/mL; MIC [6]: 32 µg/mL; MIC [7]: 32 µg/mL; MIC [8]: 32 µg/mL
CCCCC/C(C)=N/Nc1nc(-c2ccc(I)cc2)cs1,> 128 µg/mL,0.25 µg/mL,2 µg/mL,2 µg/mL,32 µg/mL,2 µg/mL,0.5 µg/mL,42 µg/mL,0%,22%,89%,90%,100%,100%,33%,42%,83%,90%,95%,98%,MIC [2]: > 128 µg/mL; MIC [3]: > 128 µg/mL; MIC [4]: > 128 µg/mL; MIC [5]: 32 µg/mL; MIC [6]: 32 µg/mL; MIC [7]: 8 µg/mL; MIC [8]: 32 µg/mL; EC50 [28]: 62 µg/mL
CC1CCC/C1=N\Nc1nc(-c2ccc(I)cc2)cs1 (centres undefined),32 µg/mL,0.25 µg/mL,2 µg/mL,2 µg/mL,32 µg/mL,2 µg/mL,0.5 µg/mL,30 µg/mL,6%,12%,36%,60%,90%,100%,0%,0%,70%,67%,89%,92%,MIC [2]: 32 µg/mL; MIC [3]: > 128 µg/mL; MIC [4]: > 128 µg/mL; MIC [5]: 32 µg/mL; MIC [6]: 32 µg/mL; MIC [7]: 8 µg/mL; MIC [8]: 32 µg/mL; EC50 [28]: 30 µg/mL
CC1CC/C(=N\Nc2nc(-c3ccc(I)cc3)cs2)C1 (centres undefined),32 µg/mL,0.25 µg/mL,2 µg/mL,2 µg/mL,4 µg/mL,2 µg/mL,0.5 µg/mL,50 µg/mL,10%,28%,90%,92%,100%,100%,0%,69%,88%,83%,92%,95%,MIC [2]: 32 µg/mL; MIC [3]: 32 µg/mL; MIC [4]: > 128 µg/mL; MIC [5]: 32 µg/mL; MIC [6]: 32 µg/mL; MIC [7]: 32 µg/mL; MIC [8]: 32 µg/mL; EC50 [28]: 51 µg/mL
C/C(=N\Nc1nc(-c2ccc(I)cc2)cs1)c1ccncc1,16 µg/mL,0.25 µg/mL,2 µg/mL,2 µg/mL,4 µg/mL,2 µg/mL,0.5 µg/mL,25 µg/mL,0%,10%,35%,58%,95%,95%,0%,37%,30%,66%,85%,90%,MIC [2]: 16 µg/mL; MIC [3]: > 128 µg/mL; MIC [4]: > 128 µg/mL; MIC [5]: 8 µg/mL; MIC [6]: 8 µg/mL; MIC [7]: 4 µg/mL; MIC [8]: 4 µg/mL; EC50 [28]: 30 µg/mL
Ic1ccc(-c2csc(N/N=C/c3cccc4ccccc34)n2)cc1,16 µg/mL,0.25 µg/mL,64 µg/mL,2 µg/mL,64 µg/mL,2 µg/mL,0.5 µg/mL,35 µg/mL,2%,5%,80%,78%,80%,95%,0%,39%,73%,80%,80%,90%,MIC [2]: 16 µg/mL; MIC [3]: 16 µg/mL; MIC [4]: 16 µg/mL; MIC [5]: > 128 µg/mL; MIC [6]: > 128 µg/mL; MIC [7]: 32 µg/mL; MIC [8]: 32 µg/mL; EC50 [28]: 40 µg/mL
Clc1ccccc1C(c1ccccc1)(c1ccccc1)n1ccnc1 [CLOTRIMAZOLE],,2 µg/mL,2 µg/mL,0.5 µg/mL,2 µg/mL,0.25 µg/mL,1 µg/mL,48 µg/mL,20%,32%,70%,82%,85%,100%,10%,20%,68%,70%,87%,100%,EC50 [28]: 40 µg/mL
